The test system of assay [1] is Pseudomonas aeruginosa. Kind of assay: Antibacterial activity against Pseudomonas aeruginosa MTCC 4673 at 30 ug/ml after 24 hrs by agar well diffusion assay. It counts as functional. The following applies: MTCC 4673, 24 h, read-out: IZ. In short, it runs like this: (§1)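 Agar well diffusion screen against the two Gram-positive strains (S. aureus, S. pyogenes) and the two Gram-negative strains (P. aeruginosa, K. pneumoniae). Streptomycin was the reference drug. Activity was read as zone of inhibition (mm).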
A general note: In agar diffusion tests the substance spreads into inoculated agar from a disc or well.

Assay [2] concerns Klebsiella pneumoniae. Briefly: Antibacterial activity against Klebsiella pneumoniae MTCC 109 at 30 ug/ml after 24 hrs by agar well diffusion assay. It counts as functional. Particulars: MTCC 109, 24 h, read-out: IZ. In short, it runs like this:
(§2)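 Agar well diffusion screen run in vitro against a bacterial panel: S. aureus and S. pyogenes (Gram-positive), P. aeruginosa and K. pneumoniae (Gram-negative). Streptomycin served as the reference standard drug.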

For assay [3], the system named is Streptococcus pyogenes. Briefly: Antibacterial activity against Streptococcus pyogenes MTCC 1926 at 30 ug/ml after 24 hrs by agar well diffusion assay. The following applies: MTCC 1926, 24 h, read-out: IZ. Format: functional. The procedure, abridged: as §1
For assay [4], the system named is Staphylococcus aureus. Kind of assay: Antibacterial activity against Staphylococcus aureus MTCC 96 at 30 ug/ml after 24 hrs by agar well diffusion assay. Format: functional. The following applies: MTCC 96, 24 h, read-out: IZ. The procedure, abridged:
as §2

The subject of assay [5] is Aspergillus parasiticus. Kind of assay: Antifungal activity against Aspergillus parasiticus MTCC 8850 at 30 ug/ml after 48 hrs by agar well diffusion method. Format: functional. Particulars: MTCC 8850, 48 h, read-out: IZ. In short, it runs like this: (§3)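 Antifungal screen by agar well diffusion against C. albicans, C. glabrata, A. niger and A. parasiticus. Clotrimazole was the standard drug. Activity was recorded as zone of inhibition (ZOI, mm).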

Assay [6] concerns Nakaseomyces glabratus. Briefly: Antifungal activity against Candida glabrata MTCC3019 at 30 ug/ml after 48 hrs by agar well diffusion method. Format: functional. Particulars: MTCC3019, 48 h, read-out: IZ. In short, it runs like this:
as §3

Assay [7] relates to Candida albicans. Briefly: Antifungal activity against Candida albicans MTCC 183 at 30 ug/ml after 48 hrs by agar well diffusion method. It counts as functional. Particulars: MTCC 183, 48 h, read-out: IZ. In short, it runs like this: as §3
Assay [8] concerns Aspergillus niger. Kind of assay: Antifungal activity against Aspergillus niger MTCC 282 at 30 ug/ml after 48 hrs by agar well diffusion method. It counts as functional. Particulars: MTCC 282, 48 h, read-out: IZ. In short, it runs like this: as §3
The test system of assay [9] is Aspergillus parasiticus. Briefly: Antifungal activity against Aspergillus parasiticus MTCC 8850 at 150 ug/ml after 48 hrs by agar well diffusion method. Format: functional. The following applies: MTCC 8850, 48 h, read-out: IZ. The procedure, abridged: as §3
The test system of assay [10] is Aspergillus niger. Briefly: Antifungal activity against Aspergillus niger MTCC 282 at 150 ug/ml after 48 hrs by agar well diffusion method. It counts as functional. Particulars: MTCC 282, 48 h, read-out: IZ. The procedure, abridged:
as §3

In assay [11] the test system is Nakaseomyces glabratus. Briefly: Antifungal activity against Candida glabrata MTCC3019 at 150 ug/ml after 48 hrs by agar well diffusion method. Format: functional. The following applies: MTCC3019, 48 h, read-out: IZ. In short, it runs like this: as §3
Assay [12] deals with Candida albicans. Briefly: Antifungal activity against Candida albicans MTCC 183 at 150 ug/ml after 48 hrs by agar well diffusion method. Particulars: MTCC 183, 48 h, read-out: IZ. Format: functional. The procedure, abridged:
as §3

In assay [13] the test system is Streptococcus pyogenes. Kind of assay: Antibacterial activity against Streptococcus pyogenes MTCC 1926 at 150 ug/ml after 24 hrs by agar well diffusion assay. Format: functional. Particulars: MTCC 1926, 24 h, read-out: IZ. In short, it runs like this:
as §1

Assay [14] has as its system Staphylococcus aureus. Kind of assay: Antibacterial activity against Staphylococcus aureus MTCC 96 at 150 ug/ml after 24 hrs by agar well diffusion assay. It counts as functional. Particulars: MTCC 96, 24 h, read-out: IZ. The procedure, abridged:
as §1

Assay [15] has as its system HepG2. Kind of assay: Anticancer activity against human HepG2 cells assessed as cell viability after 48 hrs by MTT microcultured tetrazolium assay. Particulars: HepG2, 48 h. It counts as functional, cell-based. The procedure, abridged: (§4)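 MTT-microcultured tetrazolium viability read-out in MCF-7 and HepG2 cells exposed to test samples. Surviving fraction was plotted against drug concentration to give survival curves, and IC50 was taken from these curves.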
Background: Formazan colour is commonly taken as a measure of viable cells.

Assay [16] relates to Pseudomonas aeruginosa. Briefly: Antibacterial activity against Pseudomonas aeruginosa MTCC 4673 at 150 ug/ml after 24 hrs by agar well diffusion assay. It counts as functional. Particulars: MTCC 4673, 24 h, read-out: IZ. The procedure, abridged:
as §1

For assay [17], the system named is MCF7. Kind of assay: Anticancer activity against human MCF7 cells assessed as cell viability after 48 hrs by MTT microcultured tetrazolium assay. The following applies: MCF7, 48 h. It counts as functional, cell-based. In short, it runs like this:
as §4

The subject of assay [18] is Klebsiella pneumoniae. Kind of assay: Antibacterial activity against Klebsiella pneumoniae MTCC 109 at 150 ug/ml after 24 hrs by agar well diffusion assay. It counts as functional. The following applies: MTCC 109, 24 h, read-out: IZ. The procedure, abridged: as §1

For `CN[C@@H]1[C@H](O[C@H]2[C@H](O[C@H]3[C@H](O)[C@@H](O)[C@H](N=C(N)N)[C@@H](O)[C@@H]3N=C(N)N)O[C@@H](C)[C@]2(O)C=O)O[C@@H](CO)[C@H](O)[C@H]1O` [STREPTOMYCIN], the zone of inhibition at 30 µg/mL in assay [1] worked out at 20 mm; in assay [2], 22 mm; in [3] it was 21 mm; in assay [4], 22 mm.

In the case of `Clc1ccccc1C(c1ccccc1)(c1ccccc1)n1ccnc1` [CLOTRIMAZOLE], the zone of inhibition at 30 µg/mL in assay [5] was determined as 20 mm; in assay [6], 22 mm; in [7] it was 24 mm; in assay [8], 20 mm.

Broadly, the IC50 is the concentration needed to halve the response being measured. For the compound `COc1ccc2c(c1)CCC1=C2N=c2s/c(=C\c3c(C)[nH]c4ccccc34)c(=O)n2C1c1ccc(Cl)cc1` (stereo not drawn), the zone of inhibition at 150 µg/mL in assay [9] turned out to be 12 mm; in [10], 8 mm; in assay [11], 8 mm; in assay [12], 8 mm; in assay [13], 8 mm; in assay [14], 8 mm. Besides, the zone of inhibition at 150 µg/mL in [16] and in assay [18] was 8 mm throughout. In addition, the values for the IC50 in assay [15] and in assay [17] were 38.8 µM and 61.9 µM, respectively.

In the case of `COc1ccc2c(c1)CCC1=C2N=c2s/c(=C\c3c(C)[nH]c4ccccc34)c(=O)n2C1c1cccc([N+](=O)[O-])c1` (stereo not drawn), the zone of inhibition at 150 µg/mL stood at 18 mm in assay [9]; 20 mm in assay [10]; 14 mm in assay [11]; 17 mm in assay [12]; 15 mm in [13]; 16 mm in [14]. The results for the zone of inhibition at 150 µg/mL in [16] and in [18] were 13 mm and 14 mm, respectively. The IC50 in [15] is 94.5 µM; in assay [17] it was > 200 µM.

Regarding `COc1ccc(C2C3=C(N=c4s/c(=C\c5c[nH]c6ccccc56)c(=O)n42)c2ccc(OC)cc2CC3)cc1` (stereo not drawn), the zone of inhibition at 150 µg/mL in assay [9] was determined as 18 mm; in assay [10], 18 mm; in [11], 20 mm; in [12], 18 mm; in assay [13], 18 mm; in [14], 17 mm. Besides, the zone of inhibition at 150 µg/mL in assay [16] came to 8 mm; in [18], 15 mm. The results for the IC50 in [15] and in assay [17] were 61.1 µM and 54.4 µM, respectively.

For the compound `COc1ccc2c(c1)CCC1=C2N=c2s/c(=C\c3c[nH]c4ccccc34)c(=O)n2C1c1ccc(Cl)cc1` (stereo not drawn), the zone of inhibition at 150 µg/mL turned out to be 10 mm in assay [9]; 8 mm in [10]; 14 mm in assay [11]; 8 mm in [12]; 8 mm in assay [13]; 8 mm in assay [14]. The zone of inhibition at 150 µg/mL in assay [16] and in [18] was 8 mm in each case. Besides, the IC50 was determined as 34.9 µM in assay [15] and 23.5 µM in assay [17].

Turning to `O=c1/c(=C/c2c[nH]c3ccccc23)sc2n1C(c1cccc([N+](=O)[O-])c1)C1=C(N=2)c2ccccc2CC1` (stereo not drawn), the zone of inhibition at 150 µg/mL in assay [9] was 12 mm; in assay [10] it was 12 mm; in [11] it was 10 mm; in assay [12], 8 mm; in assay [13], 8 mm; in assay [14], 8 mm. The zone of inhibition at 150 µg/mL in [16] and in [18] was 8 mm each time. In addition, the IC50 in [15] is 199 µM; in assay [17], > 200 µM.

(Values after ChEMBL document CHEMBL3352152, “Indolylmethylene benzo[h]thiazolo[2,3-b]quinazolinones: synthesis, characterization and evaluation of anticancer and antimicrobial activities” (Bioorg Med Chem Lett, 2014).)
